# Data: ChEMBL document CHEMBL1250473, “Synthesis and primary cytotoxicity evaluation of new 5-benzylidene-2,4-thiazolidinedione derivatives” (2010)
# What was measured:
# Type in all cases: functional
# [1] = Cytotoxicity against human Gurav cells after 48 hrs by SRB; conditions: for TGI: read-out: pTGI
# Procedure, shortened: (§1)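 Cells kept in RPMI 1640 with 10% FBS and 2 mM L-glutamine, plated at 5000 cells/well and incubated 24 h at 37 °C, 5% CO2. A time-zero plate was TCA-fixed at dosing. DMSO stocks were diluted in medium into four 10-fold concentrations, 10^-4 to 10^-7 M. Exposure lasted 48 h continuously, then cells were fixed in cold TCA, stained with 0.4% SRB and eluted with 10 mM Tris. A540 was read. GI50 = [(Ti−Tz)/(C−Tz)]×100 = 50; TGI from Ti = Tz.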
# HepG2 = assay: Cytotoxicity against human HepG2 cells after 48 hrs by SRB; conditions: HepG2, 48 h; for TGI: read-out: pTGI; procedure, shortened: as §1
# KB = assay: Cytotoxicity against human KB cells after 48 hrs by SRB; conditions: for TGI: read-out: pTGI; procedure, shortened: as §1
# MCF7 = assay: Cytotoxicity against human MCF7 cells after 48 hrs by SRB; conditions: MCF7, 48 h; for TGI: read-out: pTGI; procedure, shortened: as §1
# PC-3 = assay: Cytotoxicity against human PC3 cells after 48 hrs by SRB; conditions: PC-3, 48 h; for TGI: read-out: pTGI; procedure, shortened: as §1
# K562 = assay: Cytotoxicity against human K562 cells after 48 hrs by SRB; conditions: K562, 48 h; for TGI: read-out: pTGI; procedure, shortened: as §1
# HOP-62 = assay: Cytotoxicity against human HOP62 cells after 48 hrs by SRB; conditions: HOP-62, 48 h; for TGI: read-out: pTGI; procedure, shortened: as §1
SMILES,"GI50 ([1]; Homo sapiens, Gurav, 48 h) [µM]","TGI ([1]; Homo sapiens, Gurav, 48 h) [µM]",GI50 (HepG2) [µM],TGI (HepG2) [µM],GI50 (KB) [µM],TGI (KB) [µM],GI50 (MCF7) [µM],TGI (MCF7) [µM],GI50 (PC-3) [µM],TGI (PC-3) [µM],GI50 (K562) [µM],TGI (K562) [µM],GI50 (HOP-62) [µM],TGI (HOP-62) [µM],GI50 [1] [µM]
O=C1NC(=O)/C(=C/c2ccc(OCC(=O)N3c4ccccc4Sc4ccccc43)cc2)S1,> 100,> 100,> 100,> 100,> 100,> 100,29.5,> 100,29.5,> 100,> 100,> 100,,,
Cc1c(NC(=O)COc2ccc(/C=C3\SC(=O)NC3=O)cc2)c(=O)n(-c2ccccc2)n1C,> 100,> 100,> 100,> 100,> 100,> 100,> 100,> 100,> 100,> 100,> 100,> 100,0.186,> 100,
Cc1cnc(NC(=O)COc2ccc(/C=C3\SC(=O)NC3=O)cc2)s1,,,> 100,> 100,> 100,> 100,> 100,> 100,,,2.24,> 100,30.9,> 100,
CCCCC1=NC2(CCCC2)C(=O)N1C(=O)COc1ccc(/C=C2/SC(=O)NC2=O)cc1,> 100,> 100,> 100,> 100,> 100,> 100,28.2,> 100,> 100,> 100,> 100,> 100,29.5,> 100,
O=C(COc1ccc(/C=C2\SC(=O)NC2=O)cc1)Nc1cccc(C(F)(F)F)c1,,,> 100,> 100,2.24,> 100,,,2.51,> 100,0.191,> 100,> 100,> 100,
O=C(COc1ccc(/C=C2\SC(=O)NC2=O)cc1)Nc1nc2ccccc2s1,> 100,> 100,> 100,> 100,> 100,> 100,25.1,> 100,28.2,> 100,> 100,> 100,,,
O=C(COc1ccc(/C=C2\SC(=O)NC2=O)cc1)Nc1ncc([N+](=O)[O-])s1,> 100,> 100,> 100,> 100,> 100,> 100,> 100,> 100,> 100,> 100,> 100,> 100,> 100,> 100,
O=C1NC(=O)/C(=C\c2ccc(OCC(=O)N3C(=O)c4ccccc4S3(=O)=O)cc2)S1,31.6,> 100,> 100,> 100,> 100,> 100,37.2,> 100,> 100,> 100,2.69,> 100,> 100,> 100,
O=C(COc1ccc(/C=C2\SC(=O)NC2=O)cc1)Nc1ccccn1,> 100,> 100,> 100,> 100,> 100,> 100,29.5,> 100,29.5,> 100,> 100,> 100,2.29,> 100,
Cc1cc(NC(=O)COc2ccc(/C=C3\SC(=O)NC3=O)cc2)no1,38.9,> 100,> 100,> 100,> 100,> 100,39.8,> 100,> 100,> 100,2.75,> 100,> 100,> 100,
COc1cccc2c1C(=O)c1c(O)c3c(c(O)c1C2=O)C[C@@](O)(C(=O)CO)C[C@@H]3O[C@H]1C[C@H](N)[C@H](O)[C@H](C)O1 [DOXORUBICIN],0.158,,< 0.1,,< 0.1,,,,,,2.57,> 100,,,0.107
